Data set [1] is described as follows: Cmax in CD1 mouse at 30 mg/kg, po by HPLC coupled to tandem mass spectrometry. The format is ADME, organism-based. Also noted: dose 30 mg/kg, route oral. The following applies: in vivo. The procedure, abridged: (§1)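 Adult female CD-1 mice were dosed 10 mg/kg by iv injection or 30 mg/kg by oral gavage, with the compound in 100% saline. Blood samples were collected and drug content was measured by HPLC-tandem MS.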

Data set [2] in a line: Terminal half life in CD1 mouse at 30 mg/kg, po by HPLC coupled to tandem mass spectrometry. The format is ADME, organism-based. To be noted: in vivo, read-out: beta t1/2 (converted). Put shortly:
as §1

The test system of data set [3] is Mus musculus. Kind of data set: Oral bioavailability in CD1 mouse at 30 mg/kg by HPLC coupled to tandem mass spectrometry. The format is ADME, organism-based. To be noted: in vivo. Put shortly: as §1
Data set [4] can be described thus: Volume of distribution at steady state in CD1 mouse at 10 mg/kg, iv by HPLC coupled to tandem mass spectrometry. The following applies: in vivo, read-out: Vdss. The format is ADME, organism-based. The procedure, abridged: as §1
Data set [5] can be described thus: AUC (0 to infinity) in CD1 mouse at 10 mg/kg, iv by HPLC coupled to tandem mass spectrometry. The class given is ADME, organism-based. Also noted: dose 10 mg/kg, route intravenous, time infinity. The following applies: in vivo. The procedure, abridged: as §1
In data set [6] the test system is Plasmodium berghei. Kind of data set: Antiplasmodial activity against Plasmodium berghei infected in Swiss Webster mouse assessed as mouse survival at 3 mg/kg, po dosed once daily for 4 consecutive days beginning 1 hr after initial infection and measured on day 12 post infection by Giemsa staining method. The format is functional. The procedure, abridged:
(§2)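 Female Swiss Webster mice (about 20 g) infected ip with 6 × 10^6 P. berghei-infected erythrocytes. Oral gavage once daily for 4 days, starting 1 h after infection. Vehicle PEG300/propylene glycol/water (55/25/20 by weight). Giemsa-smear parasitemia counted daily from day 4. Mice euthanised above 50% parasitemia. Survival followed to day 21, 5 mice per dose, chloroquine 30 mg/kg as reference.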

Data set [7] relates to Mus musculus. The data set is described as follows: Cmax in CD1 mouse assessed as 5-(1-hydroxy-1,3-dihydrobenzo[c][1,2]oxaborol-6-yloxy)pyrazine-2-carboxylic acid level at 5 mg/kg, po by HPLC coupled to tandem mass spectrometry. The class given is ADME, organism-based. The arrangement: dose 5 mg/kg, route oral. The following applies: in vivo. The procedure, abridged:
(§3)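 The parent ester was given to adult female CD-1 mice at 5 mg/kg, iv or by oral gavage, in PEG 400/dimethylacetamide/water (45/10/45, pH 5.8). Blood was sampled, and the acid formed from the ester in vivo was quantified by HPLC-tandem MS to derive its PK parameters.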

Data set [8] deals with Mus musculus. Kind of data set: Tmax in CD1 mouse assessed as 5-(1-hydroxy-1,3-dihydrobenzo[c][1,2]oxaborol-6-yloxy)pyrazine-2-carboxylic acid level at 5 mg/kg, po by HPLC coupled to tandem mass spectrometry. The format is ADME, organism-based. To be noted: in vivo. The procedure, abridged: as §3
In data set [9] the test system is Mus musculus. Kind of data set: Oral bioavailability in CD1 mouse assessed as 5-(1-hydroxy-1,3-dihydrobenzo[c][1,2]oxaborol-6-yloxy)pyrazine-2-carboxylic acid level at 5 mg/kg by HPLC coupled to tandem mass spectrometry. The format is ADME, organism-based. To be noted: in vivo. The procedure, abridged: as §3
Data set [10] has as its system Plasmodium berghei. The data set is described as follows: Antiplasmodial activity against Plasmodium berghei infected in Swiss Webster mouse assessed as mouse survival at 100 mg/kg, po dosed once daily for 4 consecutive days beginning 1 hr after initial infection and measured on day 14 post infection by Giemsa staining method. The format is functional. The procedure, abridged:
as §2

Data set [11] concerns Plasmodium berghei. The data set is described as follows: Antiplasmodial activity against Plasmodium berghei infected in Swiss Webster mouse assessed as mouse survival at 100 mg/kg, po dosed once daily for 4 consecutive days beginning 1 hr after initial infection and measured on day 15 post infection by Giemsa staining method. The format is functional. Put shortly: as §2

Data set [12] deals with Plasmodium berghei. Kind of data set: Antiplasmodial activity against Plasmodium berghei infected in Swiss Webster mouse assessed as mouse survival at 200 mg/kg, po dosed once daily for 4 consecutive days beginning 1 hr after initial infection and measured on day 5 post infection by Giemsa staining method. The class given is functional. Put shortly: as §2
The subject of data set [13] is Plasmodium berghei. Kind of data set: Antiplasmodial activity against Plasmodium berghei infected in Swiss Webster mouse assessed as mouse survival at 200 mg/kg, po dosed once daily for 4 consecutive days beginning 1 hr after initial infection and measured on day 7 post infection by Giemsa staining method. The format is functional. The procedure, abridged: as §2

In data set [14] the test system is Plasmodium berghei. The data set is described as follows: Antiplasmodial activity against Plasmodium berghei infected in Swiss Webster mouse assessed as mouse survival at 200 mg/kg, po dosed once daily for 4 consecutive days beginning 1 hr after initial infection and measured on day 8 post infection by Giemsa staining method. The format is functional. Put shortly:
as §2

The subject of data set [15] is Plasmodium berghei. Kind of data set: Antiplasmodial activity against Plasmodium berghei infected in Swiss Webster mouse assessed as mouse survival at 200 mg/kg, po dosed once daily for 4 consecutive days beginning 1 hr after initial infection and measured on day 9 post infection by Giemsa staining method. The class given is functional. Put shortly: as §2
Data set [16] has as its system Liver microsome. The data set is described as follows: Stability in human liver microsomes assessed as compound remaining at 1 uM incubated for 1 hr in absence of NADPH by LC/MS/MS method. The class given is ADME. The procedure, abridged:
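Compound at 1 μM final (from a 1 mg/mL DMSO stock) was incubated with mouse or human liver microsomes (0.5 mg/mL protein) in 100 mM potassium phosphate, pH 7.4, at 37 °C with shaking, with or without 1 mM NADPH. Samples were taken over 0–120 min and tested in duplicate. Reactions were quenched with cold acetonitrile plus internal standard and analyzed by LC/MS/MS.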
A general note: Liver microsomes are vesicles of endoplasmic reticulum, rich in cytochrome P450 enzymes.

We go through three compounds from ChEMBL document CHEMBL3580633, “Benzoxaborole antimalarial agents. Part 4. Discovery of potent 6-(2-(alkoxycarbonyl)pyrazinyl-5-oxy)-1,3-dihydro-1-hydroxy-2,1-benzoxaboroles” (J Med Chem, 2015).

A word on the Cmax: it is the maximum level reached in the sampled fluid or tissue. The AUC(0-inf) is the area under the concentration-time curve extrapolated to infinity. The low end stands for less exposure, the high end for more exposure. As to `O=C(O)c1cnc(Oc2ccc3c(c2)B(O)OC3)cn1`, the Cmax in [1] turned out to be 19500 ng/mL. Further, the half-life in data set [2] was 13.8 min. The compound further had a F in data set [3] of 67%. Besides, in [4], the Vd was found to be 0.848 L/kg. This compound also displayed an AUC(0-inf) in data set [5] of 4300 ng·h/mL.

As a reminder, the Tmax is the time from dosing to the highest level. For the compound `COC(=O)c1cnc(Oc2ccc3c(c2)B(O)OC3)cn1`, the survival at 3 mg/kg in [6] came to 0%. For the same compound, the Cmax in [7] was found to be 920 ng/mL. Besides, the Tmax in data set [8] amounted to 15 min. The F in [9] is recorded as 29%. The survival at 100 mg/kg in [10] and in data set [11] was 40% each time.

As for `NC(=O)c1cnc(Oc2ccc3c(c2)B(O)OC3)cn1`, the survival at 200 mg/kg in data set [12] was found to be 100%; in data set [13], 100%; in [14], 100%; in [15], 40%. Besides, the Stability in data set [16] is reported as 100%.
